# Screens: PubChem BioAssay, Johns Hopkins Ion Channel Center
# Compounds with a hit are over-represented: about 3.5% of the library has one in this group of screens.
# MrgX1 allo act: human MrgX1 positive allosteric modulation, primary screen. MrgX1-HEK293, Fluo-4 calcium flux, FDSS; hits give high values. B-score at 10 µM. actives 0.63% (n = 310,000);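 active means plate-corrected calcium response at least 3 library SD above typical, normal starting fluorescence, not activating the receptor alone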;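 further: compound read alongside a low EC10 to EC30 dose of BAM8-22 agonist; peak minus trough fluorescence over baseline measured at the second addition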
# Target sequence (Q96LB2 whole entry, looked up): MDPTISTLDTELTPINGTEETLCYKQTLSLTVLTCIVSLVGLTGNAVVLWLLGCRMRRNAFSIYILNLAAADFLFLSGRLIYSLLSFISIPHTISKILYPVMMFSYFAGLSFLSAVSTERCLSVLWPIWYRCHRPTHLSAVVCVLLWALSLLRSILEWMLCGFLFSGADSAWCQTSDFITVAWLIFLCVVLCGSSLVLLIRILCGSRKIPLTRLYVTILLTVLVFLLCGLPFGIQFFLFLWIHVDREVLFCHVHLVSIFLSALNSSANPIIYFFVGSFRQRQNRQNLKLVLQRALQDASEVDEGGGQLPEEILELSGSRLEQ
# MrgX1 antag: antagonists of human MrgX1 receptor. Q96LB2. MRGX1-HEK293 calcium flux, Fluo-4, BAM8-22 antagonism; hits give low values. B-score at 10 µM. actives 1.3% (n = 310,000). AID 588676;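 active means calcium-response B-score plate-corrected more than 3 library SD below zero, starting fluorescence within 5 deviations, no agonist response on first addition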;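 further: peak minus trough fluorescence over baseline after final BAM8-22 challenge near maximal dose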
# RGS4 pot: potentiators or activators of RGS4; actives 0.92% (n = 310,000); HEK293 M3R/inducible RGS4, carbachol calcium flux Fluo4; hits give low values; B-score at 10 µM;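 active means B-score of the integrated calcium signal more than 4 SD below the library mean, with starting fluorescence not abnormally high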;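 further: negative B-score means reduced calcium response which marks RGS4 activation or potentiation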
#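 test system = HEK293 cells with stable M3R and inducible RGS4 | schedule = recording 10 s baseline at 1 Hz, 100 s post-agonist | technique = Fluo4-AM (2 µM) calcium-flux fluorescence, kinetic read | measure = Agonist-evoked peak-minus-minimum fluorescence over baseline, integrated ratio, B score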
# MrgX1 ag: agonists of human MrgX1 receptor | Q96LB2 | actives 0.44% (n = 310,000) | MrgX1-HEK293 cells, Fluo-4 calcium fluorescence, agonist mode; hits give high values | AID 588627 | B-score at 10 µM;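 active means calcium response B-score plate-corrected fluorescence ratio at least 3 library SD, with starting fluorescence B-score inside 5 SD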
#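 Assay system: stable human MrgX1 HEK293 cell line. Quantity: 15,000 cells per well. Schedule: cells plated overnight, dye loaded 0.5 h 37 °C, 0.5 h room temperature. Detection: Fluo-4 NW calcium-flux fluorescence, kinetic read. Read-out basis: peak-minus-minimum fluorescence over baseline, converted to B scores. Control set: positive and negative control wells on each plate.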
# RGS4 inh: human RGS4 inhibition; P49798; HEK293 M3R/RGS4 inducible, Fluo-4 calcium flux; hits give high values; triggered by carbachol at its EC20; B-score at 10 µM; actives 0.45% (n = 310,000); AID 463165;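 active means B-score, a plate-corrected calcium signal, over three deviations above library mean, with baseline fluorescence within five deviations of library mean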;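 further: RGS4 expression induced by doxycycline in cells with stable M3 receptor; B-score is computed from the integrated fluorescence ratio over baseline after carbachol; higher B-score means a larger calcium signal and so more RGS4 inhibition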
# Target sequence (P49798 whole entry, looked up): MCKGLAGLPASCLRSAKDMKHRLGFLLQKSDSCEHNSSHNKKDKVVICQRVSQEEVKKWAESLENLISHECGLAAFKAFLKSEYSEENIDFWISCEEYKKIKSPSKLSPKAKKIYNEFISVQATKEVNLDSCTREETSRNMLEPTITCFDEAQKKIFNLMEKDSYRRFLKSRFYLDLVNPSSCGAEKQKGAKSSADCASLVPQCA
# MrgX1 allo conf: confirmation of human MrgX1 receptor positive allosteric modulators; MrgX1-HEK293, Fluo-4 calcium fluorescence, FDSS; activation (ratio percentage), % at 10 µM; actives 13% (n = 1,200); AID 602413; shares compounds with MrgX1 allo act;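 active means ratio at least 3 SD above the weak peptide control, stable starting fluorescence, no direct agonism earlier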;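 further: compound followed by low BAM8-22 agonist challenge near EC20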
# HEK293 Ca flux: counter-screen for MrgX1 antagonists: effect in parental HEK293 cells; shares compounds with MrgX1 antag; Fluo-4 calcium fluorescence, FDSS; fluorescence ratio F(max-min)/F0 at 10 µM; actives 2% (n = 4,000); AID 624111;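 active means duplicate-averaged calcium fluorescence ratio at least three times the standard deviation of buffer wells, a nonspecific response in parental cells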
# HEK293 Ca counter: activity in parental HEK293 cells without MrgX1. shares compounds with MrgX1 antag. parental HEK293 calcium flux, Fluo-4 fluorescence ratio; hits give high values. fluorescence ratio F(max-min)/F0 at 10 µM. actives 0.4% (n = 4,000). AID 624114;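 active means calcium fluorescence ratio, averaged over duplicates, at least 3 SD of the buffer-well ratio, meaning a nonspecific response in receptor-free cells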;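 further: untransfected parental HEK293 lacking MrgX1 used as counterscreen for MrgX1 allosteric activators; fluorescence change taken during the second addition on a kinetic imager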
# HEK293 Ca cntr2: counter-screen for MrgX1 activators: effect in parental HEK293 cells; AID 624115; shares compounds with MrgX1 antag; actives 8.7% (n = 4,000); fluorescence ratio F(max-min)/F0 at 10 µM; Fluo-4 calcium fluorescence (FDSS); hits give high values;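 active means calcium fluorescence ratio at least three times the spread of buffer wells, meaning a non-specific response in parental cells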
# * marks the source's active call; other numbers are inactive results; i = inactive; / = no result shown.
SMILES,MrgX1 allo act,MrgX1 antag,RGS4 pot,MrgX1 ag,RGS4 inh,MrgX1 allo conf,HEK293 Ca flux,HEK293 Ca counter,HEK293 Ca cntr2
CC12COC3(C(=O)Nc4ccccc4F)CC1CCC32C (centres undefined),i,i,i,i,i,/,/,/,/
CCC1(C)Cc2ccccc2-c2nc(NCCO)n(-c3ccccc3)c(=O)c21 (centres undefined),7.73*,i,i,i,i,i,i,i,i
CC(/C=N/n1c(COc2ccccc2)n[nH]c1=S)=C\c1ccco1,i,i,i,i,i,/,/,/,/
CCN(c1ccccc1)S(=O)(=O)c1ccc(N)c(OC)c1,6.63*,i,i,i,i,i,i,i,i
CCOC(=O)C(Cc1ccccc1)C(=O)NCc1cccnc1 (centres undefined),13.5*,i,i,i,i,i,i,i,i
O=C(CNCC1CCCO1)Nc1ccccc1N1CCCCCC1 (centres undefined),6.91*,i,i,i,i,i,i,i,i
Cc1ccc(N2CC(C(=O)Nc3ccc(C)c(S(=O)(=O)N(C)C)c3)CC2=O)cc1 (centres undefined),10.1*,i,i,i,i,i,i,i,i
Cc1cc(/N=C/C=C2\N(C)c3ccccc3C2(C)C)n(CCC#N)n1,i,i,i,i,i,/,/,/,/
COc1cc(OC)cc(C2=NC3(CCC(C)CC3)NC2=S)c1 (centres undefined),6.62*,i,i,i,i,i,i,i,i
CCNC(=S)N(Cc1cc2cc(C)c(C)cc2[nH]c1=O)C1CCCC1,i,i,i,i,i,/,/,/,/
COc1ccc(Nc2nc(C)c3ccccc3n2)cc1,15.5*,i,i,i,i,i,i,i,i
CCOC(=O)N1CCC(N2C(=O)c3ccc(C(=O)Nc4cccc(OC)c4)cc3C2=O)CC1,8.01*,i,i,i,i,i,i,i,i
CN(C)/C=C1\SC(=S)N(c2ccc(F)cc2)C1=O,i,i,i,i,i,/,/,/,/
COC(=O)c1cc(-c2ccc(Br)cc2)on1,i,i,i,i,i,/,/,/,/
CC(C)(C)c1ccc(C(=O)N2CCC(C(=O)NC3CC3)CC2)cc1,i,i,i,i,i,/,/,/,/
O=C(c1ccc(Cl)cc1)C1CCCN(Cc2cccn2-c2cccnc2)C1 (centres undefined),7.52*,i,i,i,i,i,i,i,i
CCN(CC)C(=O)C(=O)c1c(-c2ccccc2)[nH]c2ccccc12,14.6*,i,i,i,i,i,i,i,i
COc1ccc(-n2ccnc(SCC(=O)NCc3ccc(C)cc3)c2=O)cc1Cl,i,i,i,i,i,/,/,/,/
CCOC(=O)/C(C(=Nc1ccccc1)Nc1ccccc1)=C(\C)O,7.7*,i,i,i,i,i,i,i,i
Cc1ccc(CCNC(=O)C23CN(Cc4ccccc4)CC2C(c2cccc([N+](=O)[O-])c2)=NO3)cc1 (centres undefined),i,i,i,i,i,/,/,/,/
COC(=O)CN1C(=O)C2(C(C#N)=C(N)Oc3c2c(C)nn3-c2ccccc2)c2ccccc21 (centres undefined),7.41*,i,i,i,i,i,i,i,i
Cc1ccc2oc(C(=O)N3CCCCCC3)c(C)c2c1,6.47*,i,i,i,i,i,i,i,i
COc1cc(/C=C2/SC(=O)NC2=O)ccc1OC(=O)c1ccco1,i,i,i,i,i,/,/,/,/
CCn1ccnc1CN(C)C(=O)C1CCC(=O)N(Cc2cccc(F)c2)C1 (centres undefined),i,i,i,i,i,/,/,/,/
Cn1c(SCC(=O)NCC2CCCO2)ncc(C(=O)Nc2ccc(Cl)cc2)c1=O (centres undefined),i,i,i,i,i,/,/,/,/
SMILES,MrgX1 allo act,MrgX1 antag,RGS4 pot,MrgX1 ag,RGS4 inh,MrgX1 allo conf,HEK293 Ca flux,HEK293 Ca counter,HEK293 Ca cntr2
CCN(CC)S(=O)(=O)c1cccc(NC(=O)COC(=O)C2CC3C=CC2C3)c1 (centres undefined),6.52*,i,i,i,i,i,i,i,i
CCOC(=O)c1c(-c2ccccc2)nc2ccc(C)cn12,9.5*,i,i,i,i,i,i,i,i
COC1=CC(=Cc2c(N)n3nc(CC(=O)N4CCCCC4)sc3nc2=O)C=C(OC)C1=O,i,i,i,i,i,/,/,/,/
Cc1ccc(S(=O)(=O)N/N=C/c2cccc3nccnc23)cc1,20.3*,i,i,i,i,i,i,i,i
CCOc1ccc(S(=O)(=O)Nc2ccc(S(=O)(=O)N3CCCC3)cc2)cc1,i,i,i,i,i,/,/,/,/
Cc1noc(C)c1C(=O)N(C)CC(=O)Nc1ccc(F)c(F)c1F,i,i,i,i,i,/,/,/,/
COc1ccccc1/C=C\C(=O)NCC(=O)N/N=C(/C)c1cccc([N+](=O)[O-])c1,i,i,i,i,i,/,/,/,/
Nc1cccc(-c2csc(-n3ncc(C(=O)O)c3C(F)(F)F)n2)c1,i,i,i,i,i,/,/,/,/
Cc1ccc(-c2c(C(=O)N/N=C/c3ccsc3)nnn2-c2nonc2N)cc1,i,i,i,i,i,/,/,/,/
CCN(CC)S(=O)(=O)c1c(OC)cc(C)c(Cl)c1C,10.1*,i,i,i,i,i,i,i,i
CCOC(=O)Nc1ccc2c(COC(=O)c3ccccc3O)cc(=O)oc2c1,i,i,i,i,i,/,/,/,/
CCOC(=O)C1C(=O)NC(N2CCCCC2)=NC1c1ccccc1 (centres undefined),8.86*,i,i,i,i,i,i,i,i
Cc1cc(C(=O)CN2C(=O)NC3(CCC(C)CC3)C2=O)c(C)n1C (centres undefined),11.9*,i,i,i,i,i,i,i,i
Clc1ccccc1Nc1nnc(-c2ccncc2)s1,9.6*,i,i,i,i,i,i,i,i
COc1ccccc1NC(=O)C(C)Nc1ccc(C)c(Cl)c1 (centres undefined),6.87*,i,i,i,i,i,i,i,i
